Reference: ChEMBL document CHEMBL3351896, “Small Molecule that Reverses Dexamethasone Resistance in T-cell Acute Lymphoblastic Leukemia (T-ALL)” (ACS Med Chem Lett, 2014)
The source made the active and inactive calls. The calls are words filed in the database; no cut-off is given here.

Tests used:
Format in all cases: functional, cell-based
CUTLL1 [1] = experiment: Effect on CDC45 gene expression in human CUTLL1 cells in presence of 1 uM dexamethasone at 30 uM after 24 hrs by microarray method
Method in brief: (§1)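 CUTLL1 T-ALL cells exposed 24 h to vehicle (DMSO), dexamethasone alone (1 μM), test agent alone (30 μM), or dexamethasone (1 μM) plus test agent (30 μM), in triplicate. Expression profiled by microarray. Leading-edge genes from GSEA were compared between the dexamethasone-plus-agent and dexamethasone-alone groups, using glucocorticoid-regulated gene sets from ALL patients on glucocorticoid therapy.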

CUTLL1 [2] = experiment: Effect on NHP2 gene expression in human CUTLL1 cells in presence of 1 uM dexamethasone at 30 uM after 24 hrs by microarray method; method in brief: as §1
CUTLL1 [3] = experiment: Effect on DSCC1 gene expression in human CUTLL1 cells in absence of 1 uM dexamethasone at 30 uM after 24 hrs by microarray method; method in brief: as §1
CUTLL1 [4] = experiment: Increase in GR expression in human CUTLL1 cells at 25 to 50 uM in presence of 1 uM dexamethasone and 1 uM […] and glucocorticoid receptor antagonist RU486 after 24 hrs by Western blotting method
Method in brief: (§2)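 CUTLL1 cells exposed to compound (25 or 50 μM) alone, with 1 μM dexamethasone, or with dexamethasone plus 1 μM RU486, for 6 or 24 h. GR measured as protein by Western blot and as transcript by RT-qPCR.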

CUTLL1 [5] = experiment: Effect on E2F7 gene expression in human CUTLL1 cells in absence of 1 uM dexamethasone at 30 uM after 24 hrs by microarray method; method in brief: as §1
CUTLL1 [6] = experiment: Effect on RAD51AP1 gene expression in human CUTLL1 cells in absence of 1 uM dexamethasone at 30 uM after 24 hrs by microarray method
Method in brief: (§3)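 Human CUTLL1 T-ALL cells exposed for 24 h to vehicle (DMSO), dexamethasone alone (1 μM), test compound alone (30 μM), or dexamethasone 1 μM plus compound 30 μM, each in triplicate. Expression profiled by microarray. Glucocorticoid-regulated gene sets from ALL patients on glucocorticoid therapy scored by GSEA. Leading-edge genes compared between the combination and dexamethasone alone.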

CUTLL1 [7] = experiment: Effect on RUVBL1 gene expression in human CUTLL1 cells in presence of 1 uM dexamethasone at 30 uM after 24 hrs by microarray method; method in brief: as §3
CUTLL1 [8] = experiment: Effect on CHEK1 gene expression in human CUTLL1 cells in presence of 1 uM dexamethasone at 30 uM after 24 hrs by microarray method; method in brief: as §1
CUTLL1 [9] = experiment: Effect on TIFA gene expression in human CUTLL1 cells in absence of 1 uM dexamethasone at 30 uM after 24 hrs by microarray method; method in brief: as §3
CUTLL1 [10] = experiment: Effect on APITD1 gene expression in human CUTLL1 cells in absence of 1 uM dexamethasone at 30 uM after 24 hrs by microarray method; method in brief: as §1
CUTLL1 [11] = experiment: Growth inhibition of human CUTLL1 cells at 50 uM in presence of MG262 after 48 hrs by alamar blue assay
CUTLL1 [12] = experiment: Increase in GR expression in human CUTLL1 cells at 25 to 50 uM in presence of 1 uM dexamethasone and 1 uM […] and glucocorticoid receptor antagonist RU486 after 24 hrs by RT-qPCR method; method in brief: as §2
CUTLL1 [13] = experiment: Effect on USP1 gene expression in human CUTLL1 cells in absence of 1 uM dexamethasone at 30 uM after 24 hrs by microarray method; method in brief: as §3
CUTLL1 [14] = experiment: Effect on TWISTNB gene expression in human CUTLL1 cells in presence of 1 uM dexamethasone at 30 uM after 24 hrs by microarray method; method in brief: as §3
CUTLL1 [15] = experiment: Effect on SPC25 gene expression in human CUTLL1 cells in absence of 1 uM dexamethasone at 30 uM after 24 hrs by microarray method; method in brief: as §3
CUTLL1 [16] = experiment: Effect on PCNA gene expression in human CUTLL1 cells in presence of 1 uM dexamethasone at 30 uM after 24 hrs by microarray method; method in brief: as §3
CUTLL1 [17] = experiment: Effect on FEN1 gene expression in human CUTLL1 cells in presence of 1 uM dexamethasone at 30 uM after 24 hrs by microarray method; method in brief: as §1
CUTLL1 [18] = experiment: Effect on FKBP5 gene expression in human CUTLL1 cells in presence of 1 uM dexamethasone at 30 uM after 24 hrs by microarray method; method in brief: as §1
CUTLL1 [19] = experiment: Effect on PFAS gene expression in human CUTLL1 cells in presence of 1 uM dexamethasone at 30 uM after 24 hrs by microarray method; method in brief: as §3
CUTLL1 [20] = experiment: Effect on ZFP36L2 gene expression in human CUTLL1 cells in presence of 1 uM dexamethasone at 30 uM after 24 hrs by microarray method; method in brief: as §3
CUTLL1 [21] = experiment: Effect on TWISTNB gene expression in human CUTLL1 cells in absence of 1 uM dexamethasone at 30 uM after 24 hrs by microarray method; method in brief: as §3
CUTLL1 [22] = experiment: Effect on RAD51AP1 gene expression in human CUTLL1 cells in presence of 1 uM dexamethasone at 30 uM after 24 hrs by microarray method; method in brief: as §3
[23] = Growth inhibition of human CUTLL1 cells in absence of 1 uM dexamethasone after 48 hrs by alamar blue assay; conditions: CUTLL1, 48 h
Method in brief: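 CUTLL1 cells given compound alone or with dexamethasone 1 μM. Growth inhibition measured by alamar blue after 48 h.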

CUTLL1 [24] = experiment: Effect on TIFA gene expression in human CUTLL1 cells in presence of 1 uM dexamethasone at 30 uM after 24 hrs by microarray method; method in brief: as §3
CUTLL1 [25] = experiment: Effect on SOCS1 gene expression in human CUTLL1 cells in absence of 1 uM dexamethasone at 30 uM after 24 hrs by microarray method; method in brief: as §3
CUTLL1 [26] = experiment: Effect on RANBP1 gene expression in human CUTLL1 cells in absence of 1 uM dexamethasone at 30 uM after 24 hrs by microarray method; method in brief: as §3
CUTLL1 [27] = experiment: Effect on NXT1 gene expression in human CUTLL1 cells in absence of 1 uM dexamethasone at 30 uM after 24 hrs by microarray method; method in brief: as §1
CUTLL1 [28] = experiment: Effect on ZFP36L2 gene expression in human CUTLL1 cells in absence of 1 uM dexamethasone at 30 uM after 24 hrs by microarray method; method in brief: as §3
CUTLL1 [29] = experiment: Effect on SMC2 gene expression in human CUTLL1 cells in absence of 1 uM dexamethasone at 30 uM after 24 hrs by microarray method; method in brief: as §3
CUTLL1 [30] = experiment: Effect on SMAP2 gene expression in human CUTLL1 cells in absence of 1 uM dexamethasone at 30 uM after 24 hrs by microarray method; method in brief: as §3
CUTLL1 [31] = experiment: Effect on BTG1 gene expression in human CUTLL1 cells in presence of 1 uM dexamethasone at 30 uM after 24 hrs by microarray method; method in brief: as §1
CUTLL1 [32] = experiment: Effect on CDC45 gene expression in human CUTLL1 cells in absence of 1 uM dexamethasone at 30 uM after 24 hrs by microarray method; method in brief: as §1
CUTLL1 [33] = experiment: Effect on BYSL gene expression in human CUTLL1 cells in presence of 1 uM dexamethasone at 30 uM after 24 hrs by microarray method; method in brief: as §1

Nc1ncc(-c2ccncc2)c(C2CC2)n1
Activity (CUTLL1 [1]): Active
Activity (CUTLL1 [2]): Active
Activity (CUTLL1 [3]): inactive
Activity (CUTLL1 [4]): inactive
Activity (CUTLL1 [5]): inactive
Activity (CUTLL1 [6]): inactive
Activity (CUTLL1 [7]): Active
Activity (CUTLL1 [8]): Active
Activity (CUTLL1 [9]): inactive
Activity (CUTLL1 [10]): inactive
growth inhibition (GI) (CUTLL1 [11]): inactive
Activity (CUTLL1 [12]): inactive
Activity (CUTLL1 [13]): inactive
Activity (CUTLL1 [14]): Active
Activity (CUTLL1 [15]): inactive
Activity (CUTLL1 [16]): Active
Activity (CUTLL1 [17]): Active
Activity (CUTLL1 [18]): Active
Activity (CUTLL1 [19]): Active
Activity (CUTLL1 [20]): Active
Activity (CUTLL1 [21]): inactive
Activity (CUTLL1 [22]): Active
EC50 [23]: ≥ 100 µM
Activity (CUTLL1 [24]): Active
Activity (CUTLL1 [25]): inactive
Activity (CUTLL1 [26]): inactive
Activity (CUTLL1 [27]): inactive
Activity (CUTLL1 [28]): inactive
Activity (CUTLL1 [29]): inactive
Activity (CUTLL1 [30]): inactive
Activity (CUTLL1 [31]): Active
Activity (CUTLL1 [32]): inactive
Activity (CUTLL1 [33]): Active
